Experimental data published in ChEMBL document CHEMBL1938254, “Semisynthetic neoboutomellerone derivatives as ubiquitin-proteasome pathway inhibitors” (Bioorg Med Chem, 2012).
Where “and” joins values, the source holds several entries; their conditions need not be identical. Equal entries are not always repeated.

What was measured:
Format in all cases: cell-based
DLD-1 [1] = experiment: Inhibition of 20S proteasome in human DLD1 cells transfected with 4Ub-Luc gene assessed as bioluminescence induction factor at 1 uM after 8 hrs by luciferase reporter gene assay relative to epoxomicin
Outline: (§1)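 Stably transfected DLD-1 cells expressing 4Ub-Luc reporter, cultured in MEM with 5% heat-inactivated serum. Seeded at 10⁴ cells/well and treated with compound or solvent for 8 h. Luciferase activity in lysates read by luminometer. Induction factor = signal of treated over untreated cells, normalised to epoxomicin at 10^-7 M run in parallel (set to 100). IF ≥10 counted active.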

DLD-1 [2] = experiment: Inhibition of 20S proteasome in human DLD1 cells transfected with 4Ub-Luc gene assessed as bioluminescence induction factor at 5 uM after 8 hrs by luciferase reporter gene assay relative to epoxomicin; outline: as §1
[3] = Inhibition of peptide-glutamyl-peptide-hydrolyzing activity of 20S proteasome in human DLD1 cells transfected with 4Ub-Luc gene using Z-Leu-Leu-Glu-AMC as substrate after 6 hrs by spectrofluorometric analysis; details: dld-1
Outline: (§2)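 DLD-1 4Ub-Luc cells seeded at 10⁴ cells/well, exposed to compound or solvent for 6 h, then 30 min in reaction buffer (30 mM Tris–HCl pH 7.5, 1 mM ATP). Chymotrypsin-like and PGPH activities read with specific fluorogenic substrates.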

[4] = Inhibition of chymotrypsin-like activity of 20S proteasome in human DLD1 cells transfected with 4Ub-Luc gene using Succinyl-Leu-Leu-Val-Tyr-AMC as substrate after 6 hrs by spectrofluorometric analysis; details: dld-1; outline: as §2
DLD-1 [5] = experiment: Inhibition of 20S proteasome in human DLD1 cells transfected with 4Ub-Luc gene assessed as bioluminescence induction factor at 0.5 uM after 8 hrs by luciferase reporter gene assay relative to epoxomicin; outline: as §1
DLD-1 [6] = experiment: Inhibition of 20S proteasome activity in human DLD1 cells transfected with 4Ub-Luc gene assessed as bioluminescence induction factor at 10 uM after 8 hrs by luciferase reporter gene assay relative to epoxomicin; outline: as §1

Row | SMILES | fold change (FC) (DLD-1 [1]) | fold change (FC) (DLD-1 [2]) | IC50 [3] | IC50 [4] | fold change (FC) (DLD-1 [5]) | fold change (FC) (DLD-1 [6])
1 | C=CC(=O)OC[C@H](C)C(=C)C(=O)[C@H](OC(C)=O)[C@@H](C)[C@H]1[C@@H](OC(C)=O)C[C@@]2(C)[C@@H]3CC[C@H]4[C@H](C)C(=O)C=C[C@@]45C[C@@]35CC[C@]12C | 20 | 18 | 13 µM | 14 µM | 1.4 | 2.2
2 | C=C(C(=O)[C@H](OC(C)=O)[C@@H](C)[C@H]1[C@@H](OC(C)=O)C[C@@]2(C)[C@@H]3CC[C@H]4[C@H](C)C(=O)C=C[C@@]45C[C@@]35CC[C@]12C)[C@@H](C)COC(=O)CCN(CC)CC | 26 | 11 | 9.4 µM | 10 µM | 1.5 | 2.7
3 | C=C(C(=O)[C@H](OS(=O)(=O)O)[C@@H](C)[C@H]1[C@@H](OC(C)=O)C[C@@]2(C)[C@@H]3CC[C@H]4[C@H](C)C(=O)C=C[C@@]45C[C@@]35CC[C@]12C)[C@@H](C)COS(=O)(=O)O | 1 | 1 | > 1000 µM | > 1000 µM | 1 | 1.1
4 | C=C(C(=O)[C@H](OC(C)=O)[C@@H](C)[C@H]1[C@@H](OC(C)=O)C[C@@]2(C)[C@@H]3CC[C@H]4[C@H](C)/C(=N/O)C=C[C@@]45C[C@@]35CC[C@]12C)[C@@H](C)CO | 1 | 103 | – | – | 1 | –
5 | C=C(C(=O)[C@H](OC(C)=O)[C@@H](C)[C@H]1[C@@H](OC(C)=O)C[C@@]2(C)[C@@H]3CC[C@H]4[C@H](C)C(=O)C=C[C@@]45C[C@@]35CC[C@]12C)[C@@H](C)COC(=O)CCC(=O)O | 45 and 61 | 20 and 15 | 37 µM | 25 µM | 1.4 and 2 | 4.4 and 3.7
6 | C=C(C(=O)[C@H](OC(=O)CNC(=O)OC(C)(C)C)[C@@H](C)[C@H]1[C@@H](OC(C)=O)C[C@@]2(C)[C@@H]3CC[C@H]4[C@H](C)C(=O)C=C[C@@]45C[C@@]35CC[C@]12C)[C@@H](C)COC(=O)CNC(=O)OC(C)(C)C | 47 | 33 | 38 µM | 21 µM | 4.3 | 17
7 | C=C(C(=O)[C@H](OC(=O)CCC(=O)O)[C@@H](C)[C@H]1[C@@H](OC(C)=O)C[C@@]2(C)[C@@H]3CC[C@H]4[C@H](C)C(=O)C=C[C@@]45C[C@@]35CC[C@]12C)[C@@H](C)COC(C)=O | 69 | 16 | 10 µM | 12 µM | 2 | 3
8 | C=C(C(=O)[C@H](O)[C@@H](C)[C@H]1[C@@H](OC(C)=O)C[C@@]2(C)[C@@H]3CC[C@H]4[C@H](C)C(=O)C=C[C@@]45C[C@@]35CC[C@]12C)[C@@H](C)COC(=O)N1CCN(C)CC1 | 69 and 70 | 7.1 and 4.5 | – | – | 15.4 and 12 | 1.5 and 1.4
9 | C=C(C(=O)[C@H](OC(=O)CNC(=O)OC(C)(C)C)[C@@H](C)[C@H]1[C@@H](OC(C)=O)C[C@@]2(C)[C@@H]3CC[C@H]4[C@H](C)C(=O)C=C[C@@]45C[C@@]35CC[C@]12C)[C@@H](C)CO | 14 | 36 | – | – | 2 | 5
10 | C=C(C(=O)[C@H](OC(C)=O)[C@@H](C)[C@H]1[C@@H](OC(C)=O)C[C@@]2(C)[C@@H]3CC[C@H]4[C@H](C)C(=O)C=C[C@@]45C[C@@]35CC[C@]12C)[C@@H](C)COC | 40 | 44 | 100 µM | 86 µM | 1.4 | –
11 | C=C(C(=O)[C@H](O)[C@@H](C)[C@H]1[C@@H](OC(C)=O)C[C@@]2(C)[C@@H]3CC[C@H]4[C@H](C)C(=O)C=C[C@@]45C[C@@]35CC[C@]12C)[C@@H](C)COC(=O)CN(C)C | 22 and 17 | 35 and 34 | – | – | 1.3 | 6.8 and 4
12 | CC(=O)O[C@H]1C[C@@]2(C)[C@@H]3CC[C@H]4[C@H](C)C(=O)C=C[C@@]45C[C@@]35CC[C@]2(C)[C@H]1[C@H](C)[C@@H](O)C(=O)C=C(C)C | 1.1 | 5.2 | > 1000 µM | > 1000 µM | – | 53
13 | C=CCOC[C@H](C)C(=C)C(=O)[C@H](OC(C)=O)[C@@H](C)[C@H]1[C@@H](OC(C)=O)C[C@@]2(C)[C@@H]3CC[C@H]4[C@H](C)C(=O)C=C[C@@]45C[C@@]35CC[C@]12C | 15 | 49 | 100 µM | 100 µM | 1.8 | 19
14 | C=C(C(=O)[C@H](OC(C)=O)[C@@H](C)[C@H]1[C@@H](OC(C)=O)C[C@@]2(C)[C@@H]3CC[C@H]4[C@H](C)/C(=N\OC)C=C[C@@]45C[C@@]35CC[C@]12C)[C@@H](C)CO | 0.7 | 3.4 | 12 µM | 11 µM | – | 24
15 | C=C(C(=O)[C@H](O)[C@@H](C)[C@H]1[C@@H](OC(C)=O)C[C@@]2(C)[C@@H]3CC[C@H]4[C@H](C)C(=O)C=C[C@@]45C[C@@]35CC[C@]12C)[C@@H](C)COCOC(C)=O | 40 | 34 | 31 µM | 22 µM | 1.7 | 3
16 | CC(=O)O[C@H]1C[C@@]2(C)[C@@H]3CC[C@H]4[C@H](C)C(=O)C=C[C@@]45C[C@@]35CC[C@]2(C)[C@H]1[C@H](C)[C@@H](OC(C)=O)C(=O)C=C(C)C | 1.1 | 34 | > 1000 µM | > 1000 µM | – | 44
17 | C=C(C(=O)[C@H](OC(C)=O)[C@@H](C)[C@H]1[C@@H](OC(C)=O)C[C@@]2(C)[C@@H]3CC[C@H]4[C@H](C)/C(=N\NC(N)=O)C=C[C@@]45C[C@@]35CC[C@]12C)[C@@H](C)CO | 1.4 | 99 | 4.1 µM | 8.6 µM | – | 30
18 | C=C(C(=O)[C@H](OC(C)=O)[C@@H](C)[C@H]1[C@@H](OC(C)=O)C[C@@]2(C)[C@@H]3[C@H]4O[C@H]4[C@H]4[C@H](C)C(=O)C=C[C@@]45C[C@@]35CC[C@]12C)[C@@H](C)CO | 2.8 | 72 | 60 µM | 48 µM | – | 15
19 | C=C(C(=O)[C@H](OC(C)=O)[C@@H](C)[C@H]1[C@@H](OC(C)=O)C[C@@]2(C)[C@@H]3CC[C@H]4[C@H](C)C(=O)C=C[C@@]45C[C@@]35CC[C@]12C)[C@@H](C)COP(=O)(O)O | 0.9 and 1 | 3 and 4.4 | > 1000 µM | 92 µM | – | 46 and 51
20 | C=C(C(=O)[C@H](O)[C@@H](C)[C@H]1[C@@H](OC(C)=O)C[C@@]2(C)[C@@H]3CC[C@H]4[C@H](C)C(=O)C=C[C@@]45C[C@@]35CC[C@]12C)[C@@H](C)COC(=O)CNC(=O)OC(C)(C)C | 4.8 | 47 | > 1000 µM | > 1000 µM | – | 16
21 | COCC(C(=O)[C@H](O)[C@@H](C)[C@H]1[C@@H](OC(C)=O)C[C@@]2(C)[C@@H]3CC[C@H]4[C@H](C)C(=O)C=C[C@@]45C[C@@]35CC[C@]12C)[C@@H](C)CO (some centres undefined) | 1.1 | 1.2 | – | – | 0.9 | 2.6
22 | C=C(C(=O)[C@H](O)[C@@H](C)[C@H]1[C@@H](OC(C)=O)C[C@@]2(C)[C@@H]3CC[C@H]4[C@H](C)C(=O)C=C[C@@]45C[C@@]35CC[C@]12C)[C@@H](C)COC(=O)CCC(=O)O | 62 and 46 | 11 and 18 | 47 µM | 61 µM | 6 and 2.6 | 3.5 and 5
23 | C=C(C(=O)[C@H](OC(C)=O)[C@@H](C)[C@H]1[C@@H](OC(C)=O)C[C@@]2(C)[C@@H]3CC[C@H]4[C@H](C)C(=O)C=C[C@@]45C[C@@]35CC[C@]12C)[C@@H](C)COP(=O)(OCC)OCC | 43 | 16 | 91 µM | 19 µM | 3 | 2
24 | C=C(C(=O)[C@H](O)[C@@H](C)[C@H]1[C@@H](OC(C)=O)C[C@@]2(C)[C@@H]3CC[C@H]4[C@H](C)C(=O)C=C[C@@]45C[C@@]35CC[C@]12C)C(C)C | 2.4 | 65 | > 1000 µM | > 1000 µM | – | 20
